Measured values published in PMC12667952 (bioRxiv, 2025).
Substitutions are numbered along the chain they refer to. Entries after “also recorded” stand apart in the source; their conditions may differ. Read-outs that look alike come from different tables or passages of the source.

Experiments:
[1] = target: T1, hGlyT2^WT (Homo sapiens, UniProt Q9Y345); assay type: cell-based
T1 sequence (Q9Y345 1-797): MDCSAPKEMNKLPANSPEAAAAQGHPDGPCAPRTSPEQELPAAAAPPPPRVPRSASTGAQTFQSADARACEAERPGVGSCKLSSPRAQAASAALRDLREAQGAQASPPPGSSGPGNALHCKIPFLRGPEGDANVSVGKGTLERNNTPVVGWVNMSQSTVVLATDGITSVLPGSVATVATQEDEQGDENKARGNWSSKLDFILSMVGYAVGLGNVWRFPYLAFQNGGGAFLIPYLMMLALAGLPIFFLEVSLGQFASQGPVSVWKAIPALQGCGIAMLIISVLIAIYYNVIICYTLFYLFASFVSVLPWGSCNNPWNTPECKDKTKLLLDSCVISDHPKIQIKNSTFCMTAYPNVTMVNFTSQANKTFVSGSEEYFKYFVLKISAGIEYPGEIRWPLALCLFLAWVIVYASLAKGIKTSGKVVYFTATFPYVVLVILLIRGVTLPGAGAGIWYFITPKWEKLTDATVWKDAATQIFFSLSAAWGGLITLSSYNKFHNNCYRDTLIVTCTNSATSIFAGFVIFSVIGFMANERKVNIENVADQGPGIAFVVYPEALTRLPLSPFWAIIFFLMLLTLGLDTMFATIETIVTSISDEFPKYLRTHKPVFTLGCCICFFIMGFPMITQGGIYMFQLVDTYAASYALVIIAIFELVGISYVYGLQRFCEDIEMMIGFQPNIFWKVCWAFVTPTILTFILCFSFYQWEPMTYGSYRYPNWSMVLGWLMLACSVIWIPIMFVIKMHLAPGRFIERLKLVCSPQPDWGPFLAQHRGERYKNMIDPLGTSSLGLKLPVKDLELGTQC

[2] = target: T2, hGlyT2^W215F (Homo sapiens, UniProt Q9Y345, W215F); assay type: cell-based
T2 sequence (Q9Y345 1-797 W215F): T1 sequence (Q9Y345 1-797) with W215F

[3] = target: T1, hGlyT2^WT; assay type: cell-based; settings: glycine concentration-dependent currents with co-applied inhibitor
[4] = target: T3, hGlyT2^D633E (Homo sapiens, UniProt Q9Y345, D633E); experiment: Reversibility; assay type: cell-based
T3 sequence (Q9Y345 1-797 D633E): T1 sequence (Q9Y345 1-797) with D633E

[5] = Study 2: in-life plasma and CNS drug exposure study in male C57BL/6 mice; assay type: in vivo, mouse; settings: 50 mg/kg i.p., 30 min
How it was run: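 Contract in-life study in male C57BL/6 mice (22 ± 2 g), acclimated for 3 days. Plasma and brain sampled at 30 and 120 min post-injection. Unbound plasma and brain concentrations calculated.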

[6] = tested on: PSNL mice; experiment: Mechanical allodynia; assay type: in vivo, mouse; settings: 50 mg/kg i.p., 90 mins
[7] = tested on: C57BL/6J mice; experiment: Conditioned place preference; assay type: in vivo, mouse; settings: 50 and 150 mg/kg, i.p.
[8] = target: serotonin 2A (5-HT2A) receptor (Homo sapiens, UniProt P28223); experiment: 5-HT2A receptor antagonist IC50 determination; assay type: cell-based
Sequence of serotonin 2A (5-HT2A) receptor (P28223 whole entry, species assumed): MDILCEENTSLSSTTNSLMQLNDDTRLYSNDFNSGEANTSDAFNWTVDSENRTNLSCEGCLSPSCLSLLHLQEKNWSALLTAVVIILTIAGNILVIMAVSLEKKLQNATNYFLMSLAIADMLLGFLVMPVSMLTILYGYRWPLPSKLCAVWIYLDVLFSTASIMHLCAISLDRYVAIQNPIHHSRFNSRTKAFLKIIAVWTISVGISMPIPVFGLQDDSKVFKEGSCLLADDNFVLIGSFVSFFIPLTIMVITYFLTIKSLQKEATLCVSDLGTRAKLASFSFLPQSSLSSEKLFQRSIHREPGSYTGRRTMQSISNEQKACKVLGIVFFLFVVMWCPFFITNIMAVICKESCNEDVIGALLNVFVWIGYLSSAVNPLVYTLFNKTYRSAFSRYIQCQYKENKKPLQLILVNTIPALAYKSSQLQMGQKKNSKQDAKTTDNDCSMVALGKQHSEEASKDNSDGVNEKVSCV

## CN(C)C1(CNC(=O)c2ccc3c(c2)CCN3C(=O)c2ccccc2)CCOCC1 [RPI-GLYT2–82, 1-benzoyl-N-((4-(dimethylamino)tetrahydro-2H-pyran-4-yl)methyl)indoline-5-carboxamide]
[1]
  IC50: 550 nM
[1]; IC50, inhibition of glycine transport currents, hGlyT2^WT, Xenopus oocytes, currents generated by EC50 (30 μM) glycine, n = 5
  IC50: 554 nM
[2]
  IC50: > 10000 nM
[3]
  Mechanism of inhibition: non-competitive inhibitor
[4]
  Washout of inhibitor from hGlyT2^D633E: almost immediate
[5]
  Cu,b, calculated unbound concentration in brain: 597.89 nM
[6]
  Peak reduction of response rate to von Frey stimulus: 22.5%
[7]
  Preference for the paired chamber: did not increase preference; also recorded: no significant preference
[8]
  IC50: 1900 nM
